Measurements from ChEMBL document CHEMBL1134546, “Structure-based design, synthesis, and biological evaluation of conformationally restricted novel 2-alkylthio-6-[1-(2,6-difluorophenyl)alkyl]-3,4-dihydro-5-alkylpyrimidin-4(3H)-ones as non-nucleoside inhibitors of HIV-1 reverse transcriptase” (J Med Chem, 2001).

What was measured:
MT4 [1] = experiment: CC50/EC50 ratio of the compound; assay type: functional
Method in brief: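 Selectivity index, calculated as CC₅₀/EC₅₀. Both values come from the parallel MTT readout in mock-infected and HIV-1 IIIB-infected MT-4 cells (4-day incubation at 37 °C).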

[2] = tested on: Human immunodeficiency virus 1; experiment: Effective concentration against HIV-1 induced cytopathogenicity in MT-4 cells; assay type: functional, organism-based, MT4
Method in brief: (§1)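 MT-4 cells (1 × 10⁴/well) incubated with serial compound dilutions (200 mM DMSO stock diluted in medium), with or without HIV-1 IIIB (100 CCID₅₀/well), 4 days at 37 °C in RPMI 1640 with 10% FCS. Viable cells counted by MTT. CC₅₀ from mock-infected cells and EC₅₀ as 50% protection from virus-induced cytopathicity, run in parallel. Mean of at least two experiments.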

MT4 [3] = experiment: Cytotoxicity against MT-4 cells.; assay type: functional, Homo sapiens; method in brief: as §1
[4] = target: Human immunodeficiency virus type 1 reverse transcriptase (Human immunodeficiency virus 1, UniProt Q72547); experiment: Inhibitory activity against HIV-1 recombinant reverse transcriptase.
[5] = tested on: Human immunodeficiency virus 1; experiment: Anti-HIV-1 activity determined as dose required to reduce p24 antigen levels.; assay type: functional
MT4 [6] = experiment: Anti-HIV-1 activity against Y181C HIV-1 strain in MT-4 cells; assay type: functional, cell-based; details: Homo sapiens
MT4 [7] = experiment: Anti-HIV-1 activity against WTIIIB HIV-1 strain in MT-4 cells; assay type: functional, cell-based; details: Homo sapiens
[8] = Human immunodeficiency virus 1, MT4

| SMILES | EC50 [2, 8] | Selectivity index (MT4 [1]) | CC50 (MT4 [3]; Homo sapiens, MT4) | IC50 [4] | other results |
| --- | --- | --- | --- | --- | --- |
| CC(C)Sc1nc(O)cc(C(C)c2c(Cl)cccc2Cl)n1 (stereo not drawn) | 1.2 µM | 97.5 | 117 µM |  |  |
| CCC(C)Sc1nc(O)cc(C(CC)c2ccccc2)n1 (stereo not drawn) | 0.4 µM | >500 | > 200 µM |  |  |
| CCC(c1cc(O)nc(SC(C)C)n1)c1c(Cl)cccc1Cl (stereo not drawn) | 0.4 µM | >500 | > 200 µM |  |  |
| CCC(c1ccccc1)c1cc(O)nc(SC2CCCC2)n1 (stereo not drawn) | 1 µM | >200 | > 200 µM | > 10 µM |  |
| CCC(C)Sc1nc(O)c(C)c(Cc2c(F)cccc2F)n1 (stereo not drawn) | 0.05 µM | >4000 | > 200 µM |  |  |
| O=c1cc(Cc2c(F)cccc2F)nc(SC2CCCC2)[nH]1 | 0.08 µM | >2500 |  |  | EC90 [5]: 0.08 µM; EC99 [5]: 0.15 µM; EC99.9 [5]: 0.3 µM |
| Cc1c(Cc2c(F)cccc2F)nc(SC(C)C)[nH]c1=O | 0.05 µM | >4000 |  |  | EC90 [5]: 0.026 µM; EC99 [5]: 0.065 µM; EC99.9 [5]: 0.15 µM |
| Cc1c(C(C)c2c(F)cccc2F)nc(SC2CCCC2)[nH]c1=O (stereo in doubt; [+]3w) |  | >100000 | > 200 µM | 0.008 µM | EC50 ([2]; mt4): 0.002 µM |
| CSc1nc(O)cc(C(C)c2c(F)cccc2F)n1 (stereo not drawn) | 0.18 µM | 115 | 20.8 µM | 0.2 µM |  |
| Cc1c(C(C)c2c(F)cccc2F)nc(SC2CCCC2)[nH]c1=O (stereo in doubt; 3w) |  | >33333 |  | 0.005 µM | EC90 [5]: 0.006 µM; EC99 [5]: 0.015 µM; EC99.9 [5]: 0.033 µM; EC50 ([2]; mt4): 0.006 µM |
| Cc1ccnc2c1NC(=O)c1cccnc1N2C1CC1 [NEVIRAPINE] |  |  |  |  | EC50 (MT4 [6]): > 30 µM; EC50 (MT4 [7]): 0.37 µM |
| Cc1c(C(C)c2c(F)cccc2F)nc(SC2CCCC2)[nH]c1=O (stereo in doubt; [-]3w) |  | >286 |  | 1 µM | EC50 ([2]; mt4): 0.07 µM; CC50 (MT4 [3]): 200 µM |
| CCC(c1cc(O)nc(SC2CCCCC2)n1)c1cccc2ccccc12 (stereo not drawn) | 0.18 µM | 94 | 16.9 µM | 1.4 µM |  |
| CCC(c1ccccc1)c1cc(O)nc(SC2CCCCC2)n1 (stereo not drawn) | 1.3 µM | >154 | > 200 µM | 3.7 µM |  |
| CCC(C)Sc1nc(O)cc(C(C)c2ccccc2)n1 (stereo not drawn) | 0.23 µM | 870 | 200 µM |  |  |
| CC(c1cc(O)nc(SC2CCCCC2)n1)c1cccc2ccccc12 (stereo not drawn) | 0.14 µM | 321.4 | 45 µM | 2.6 µM |  |

| SMILES | EC50 [2, 8] | Selectivity index (MT4 [1]) | CC50 (MT4 [3]; Homo sapiens, MT4) | IC50 [4] | other results |
| --- | --- | --- | --- | --- | --- |
| CCCCSc1nc(O)c(C)c(C(C)c2c(F)cccc2F)n1 (stereo not drawn) | 0.008 µM | 14000 | 112 µM |  |  |
| CC(C)Sc1nc(O)cc(C(C)c2ccccc2)n1 (stereo not drawn) | 0.9 µM | >222 | > 200 µM | 2.3 µM |  |
| CCC(c1cc(O)nc(SC2CCCC2)n1)c1cccc2ccccc12 (stereo not drawn) | 3 µM | 17 | 51 µM |  |  |
| CCC(C)Sc1nc(O)cc(Cc2c(F)cccc2F)n1 (stereo not drawn) | 0.04 µM | >5000 |  |  |  |
| Cc1c(O)nc(SCC(C)C)nc1C(C)c1c(F)cccc1F (stereo not drawn) | 0.01 µM | >20000 | > 200 µM |  |  |
| CC(C)Sc1nc(O)cc(C(C)c2cccc3ccccc23)n1 (stereo not drawn) | 1.1 µM | 108 | 119 µM | 5.8 µM |  |
| CCC(c1ccccc1)c1cc(O)nc(SC(C)C)n1 (stereo not drawn) | 0.8 µM | 250 | 200 µM | 2.3 µM |  |
| CC(c1ccccc1)c1cc(O)nc(SC2CCCC2)n1 (stereo not drawn) | 0.6 µM | 333 | 159 µM | 2.1 µM |  |
| CC(c1cc(O)nc(SC2CCCC2)n1)c1cccc2ccccc12 (stereo not drawn) | 0.5 µM | 186 | 93 µM | 0.4 µM |  |
| CC(C)Sc1nc(Cc2c(F)cccc2F)cc(=O)[nH]1 | 0.05 µM | >4000 |  |  | EC90 [5]: 0.042 µM; EC99 [5]: 0.083 µM; EC99.9 [5]: 0.19 µM |
| Cc1c(O)nc(SC(C)C)nc1C(C)c1c(F)cccc1F (stereo not drawn) | 0.007 µM | >28570 | > 200 µM | 0.019 µM |  |
| CCOCn1c(Cc2ccccc2)c(C(C)C)c(=O)[nH]c1=O [EMIVIRINE] | 0.03 µM | 6666 |  |  | EC90 [5]: 0.014 µM; EC99 [5]: 0.041 µM; EC99.9 [5]: 0.082 µM |
| CCC(c1cc(O)nc(SC(C)C)n1)c1cccc2ccccc12 (stereo not drawn) | 1.5 µM | 33.3 | 50 µM | 0.8 µM |  |
| CCC(c1cc(O)nc(SC(C)C)n1)c1c(F)cccc1F (stereo not drawn) | 0.08 µM | 875 | 70 µM |  | EC90 [5]: 0.015 µM; EC99 [5]: 0.035 µM; EC99.9 [5]: 0.09 µM |
| CC(c1cc(=O)[nH]c(SC2CCCC2)n1)c1c(F)cccc1F (stereo not drawn) | 0.03 µM | >6666 | > 200 µM | 0.05 µM | EC90 [5]: 0.015 µM; EC99 [5]: 0.035 µM; EC99.9 [5]: 0.09 µM |

More lines, main results first:

| EC50 [2, 8] | SMILES | Selectivity index (MT4 [1]) | CC50 (MT4 [3]; Homo sapiens, MT4) | IC50 [4] | other results |
| --- | --- | --- | --- | --- | --- |
| 0.018 µM | Cc1c(O)nc(SC2CCCCC2)nc1C(C)c1c(F)cccc1F (stereo not drawn) | >11111 | > 200 µM |  |  |
| 1 µM | CC(c1cc(O)nc(SC2CCCC2)n1)c1c(Cl)cccc1Cl (stereo not drawn) | 78.3 | 78.3 µM |  |  |
| 0.07 µM | CCCCSc1nc(O)cc(C(C)c2c(F)cccc2F)n1 (stereo not drawn) | 2857 | > 200 µM |  |  |
| 0.03 µM | CCC(C)Sc1nc(O)cc(C(C)c2c(F)cccc2F)n1 (stereo not drawn) | >6666 | > 200 µM |  |  |
| 0.05 µM | CC(C)CSc1nc(O)cc(C(C)c2c(F)cccc2F)n1 (stereo not drawn) | >4000 | > 200 µM |  |  |
| 0.05 µM | CCC(c1cc(O)nc(SC2CCCCC2)n1)c1c(F)cccc1F (stereo not drawn) | 2600 | > 200 µM |  |  |
| 0.16 µM | CC(c1cc(O)nc(SC2CCCCC2)n1)c1c(F)cccc1F (stereo not drawn) | >1250 | > 200 µM |  |  |
| 2.9 µM | CC(c1cc(O)nc(SC2CCCCC2)n1)c1c(Cl)cccc1Cl (stereo not drawn) | >69 | > 200 µM |  |  |
| 0.05 µM | CC(C)Sc1nc(O)cc(C(C)c2c(F)cccc2F)n1 (stereo not drawn) | 3340 | 167 µM |  | EC90 [5]: 0.042 µM; EC99 [5]: 0.083 µM; EC99.9 [5]: 0.19 µM |
| 0.6 µM | CC(c1ccccc1)c1cc(O)nc(SC2CCCCC2)n1 (stereo not drawn) | 248 | 149 µM |  |  |
| 3.6 µM | CCC(c1cc(O)nc(SC2CCCCC2)n1)c1c(Cl)cccc1Cl (stereo not drawn) | >55.5 | > 200 µM |  |  |
| 1 µM | CCC(c1cc(O)nc(SC2CCCC2)n1)c1c(Cl)cccc1Cl (stereo not drawn) | 23.4 | 23.4 µM |  |  |
| 0.15 µM | CCC(c1cc(O)nc(SC2CCCC2)n1)c1c(F)cccc1F (stereo not drawn) | 1333 | > 200 µM |  | EC90 [5]: 0.08 µM; EC99 [5]: 0.15 µM; EC99.9 [5]: 0.3 µM |
